Experimental data: paper PMC11318567 (Computational and Structural Biotechnology Journal, 2024)
Entries after “also recorded” stand apart in the source; their conditions may differ.

What was measured:
[1] = system: NCI-60 human cancer cell lines; test: NCI-60 screening, whole panel; assay type: cell-based; details: 10 µM
U251 = test: NCI-60 screening; assay type: cell-based; details: Homo sapiens, U-251, read-out: inhibition of cell growth
SK-MEL-5 = test: NCI-60 screening; assay type: cell-based; details: Homo sapiens, SK-MEL-5, read-out: inhibition of cell growth
human topo IIα [2] = target: T1, human topo IIα (Homo sapiens, UniProt P11388); test: Human topo IIα-mediated decatenation assay; assay type: biochemical; details: for IC50, topo IIα-mediated decatenation assay: average of two replicates
T1 sequence (P11388 whole entry): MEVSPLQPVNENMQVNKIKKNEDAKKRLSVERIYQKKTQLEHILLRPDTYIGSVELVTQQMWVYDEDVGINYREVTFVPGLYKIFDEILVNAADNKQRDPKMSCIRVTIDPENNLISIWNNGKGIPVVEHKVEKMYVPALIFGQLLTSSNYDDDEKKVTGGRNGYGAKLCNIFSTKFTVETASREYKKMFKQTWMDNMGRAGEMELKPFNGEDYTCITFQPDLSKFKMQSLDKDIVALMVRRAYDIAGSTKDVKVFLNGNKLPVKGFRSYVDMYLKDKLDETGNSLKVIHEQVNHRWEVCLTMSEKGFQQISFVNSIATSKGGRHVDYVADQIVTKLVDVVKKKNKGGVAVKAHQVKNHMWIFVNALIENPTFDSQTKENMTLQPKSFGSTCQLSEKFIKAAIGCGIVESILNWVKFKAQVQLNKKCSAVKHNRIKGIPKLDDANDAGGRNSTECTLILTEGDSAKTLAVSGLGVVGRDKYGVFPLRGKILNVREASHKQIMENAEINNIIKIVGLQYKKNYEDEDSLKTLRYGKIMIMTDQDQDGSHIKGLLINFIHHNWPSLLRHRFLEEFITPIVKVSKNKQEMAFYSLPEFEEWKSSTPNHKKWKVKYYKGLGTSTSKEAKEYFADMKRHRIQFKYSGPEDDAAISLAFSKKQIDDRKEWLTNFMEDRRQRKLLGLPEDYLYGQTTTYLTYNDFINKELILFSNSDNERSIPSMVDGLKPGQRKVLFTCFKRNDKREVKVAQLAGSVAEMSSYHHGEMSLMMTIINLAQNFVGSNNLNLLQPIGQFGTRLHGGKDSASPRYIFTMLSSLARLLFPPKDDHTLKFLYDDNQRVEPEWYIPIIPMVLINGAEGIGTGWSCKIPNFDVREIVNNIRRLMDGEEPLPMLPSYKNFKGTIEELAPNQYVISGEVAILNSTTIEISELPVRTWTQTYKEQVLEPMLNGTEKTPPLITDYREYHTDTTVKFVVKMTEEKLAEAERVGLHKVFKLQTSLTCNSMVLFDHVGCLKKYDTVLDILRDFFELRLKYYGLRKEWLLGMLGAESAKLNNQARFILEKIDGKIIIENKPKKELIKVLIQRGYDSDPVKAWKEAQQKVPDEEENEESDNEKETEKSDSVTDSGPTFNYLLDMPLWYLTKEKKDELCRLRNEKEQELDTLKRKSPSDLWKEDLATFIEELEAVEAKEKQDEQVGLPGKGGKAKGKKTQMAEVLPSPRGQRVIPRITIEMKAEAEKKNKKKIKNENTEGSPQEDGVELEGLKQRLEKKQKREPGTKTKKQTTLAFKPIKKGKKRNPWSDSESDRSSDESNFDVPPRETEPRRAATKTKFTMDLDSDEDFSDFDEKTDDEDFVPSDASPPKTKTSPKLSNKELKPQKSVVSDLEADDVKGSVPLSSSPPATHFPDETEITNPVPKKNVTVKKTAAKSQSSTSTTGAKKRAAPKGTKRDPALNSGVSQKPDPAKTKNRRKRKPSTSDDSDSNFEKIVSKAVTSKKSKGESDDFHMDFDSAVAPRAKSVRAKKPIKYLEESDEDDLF

human topo IIβ = human topo IIβ (Homo sapiens, UniProt Q02880); test: Human topo IIβ-mediated decatenation assay; assay type: biochemical
Chain of human topo IIβ (Q02880 whole entry): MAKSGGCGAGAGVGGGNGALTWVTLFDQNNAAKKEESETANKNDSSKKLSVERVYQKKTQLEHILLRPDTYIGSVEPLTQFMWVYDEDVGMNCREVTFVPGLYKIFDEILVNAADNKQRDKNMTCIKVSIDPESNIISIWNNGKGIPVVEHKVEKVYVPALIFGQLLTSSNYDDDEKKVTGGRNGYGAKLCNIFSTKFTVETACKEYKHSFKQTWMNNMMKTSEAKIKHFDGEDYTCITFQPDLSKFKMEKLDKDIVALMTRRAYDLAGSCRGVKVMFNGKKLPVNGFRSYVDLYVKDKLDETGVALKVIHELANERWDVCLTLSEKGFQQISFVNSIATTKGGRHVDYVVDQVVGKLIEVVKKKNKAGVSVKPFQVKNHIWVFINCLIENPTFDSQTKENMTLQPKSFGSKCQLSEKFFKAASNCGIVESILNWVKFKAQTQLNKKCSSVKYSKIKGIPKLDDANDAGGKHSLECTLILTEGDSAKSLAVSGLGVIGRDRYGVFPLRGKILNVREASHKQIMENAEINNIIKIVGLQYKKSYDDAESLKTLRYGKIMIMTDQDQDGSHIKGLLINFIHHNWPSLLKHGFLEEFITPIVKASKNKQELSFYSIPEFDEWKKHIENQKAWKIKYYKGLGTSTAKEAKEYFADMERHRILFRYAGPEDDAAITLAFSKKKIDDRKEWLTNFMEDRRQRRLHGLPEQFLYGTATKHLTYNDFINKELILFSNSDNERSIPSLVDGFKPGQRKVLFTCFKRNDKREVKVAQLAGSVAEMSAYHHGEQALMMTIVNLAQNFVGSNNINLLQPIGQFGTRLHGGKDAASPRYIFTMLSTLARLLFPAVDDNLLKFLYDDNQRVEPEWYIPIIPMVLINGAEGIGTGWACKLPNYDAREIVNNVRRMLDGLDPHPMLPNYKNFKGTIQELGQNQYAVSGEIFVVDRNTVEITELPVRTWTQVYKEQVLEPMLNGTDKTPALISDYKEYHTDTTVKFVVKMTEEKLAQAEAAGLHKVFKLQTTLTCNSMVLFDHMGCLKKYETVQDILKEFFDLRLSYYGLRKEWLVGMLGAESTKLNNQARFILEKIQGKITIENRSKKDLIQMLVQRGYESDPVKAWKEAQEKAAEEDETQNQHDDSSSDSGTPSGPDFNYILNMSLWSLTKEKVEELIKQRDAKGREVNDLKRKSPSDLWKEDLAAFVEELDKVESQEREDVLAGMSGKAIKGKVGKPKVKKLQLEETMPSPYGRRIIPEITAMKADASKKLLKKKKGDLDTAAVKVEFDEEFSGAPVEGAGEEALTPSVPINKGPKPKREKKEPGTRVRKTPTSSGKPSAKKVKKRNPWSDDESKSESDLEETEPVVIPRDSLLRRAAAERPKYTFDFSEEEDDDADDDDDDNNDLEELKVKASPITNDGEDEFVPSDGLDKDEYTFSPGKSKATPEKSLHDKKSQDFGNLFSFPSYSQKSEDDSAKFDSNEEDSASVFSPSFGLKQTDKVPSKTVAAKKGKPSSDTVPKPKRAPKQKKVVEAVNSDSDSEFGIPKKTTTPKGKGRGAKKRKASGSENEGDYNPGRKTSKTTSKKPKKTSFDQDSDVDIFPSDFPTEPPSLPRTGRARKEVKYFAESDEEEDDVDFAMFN

human topo IIα [3] = target: T1, human topo IIα; test: Human topoisomerase IIα-mediated cleavage assay; assay type: biochemical; details: 7.8-125 μM
human topo IIα [4] = target: T1, human topo IIα; test: Human topo IIα competitive cleavage assay; assay type: biochemical; details: in the presence of 50 μM etoposide
wheatgerm topo I = test: Wheatgerm topo I unwinding assay; assay type: biochemical, wheat germ; details: 7.8, 15.6, 31.25, 125 μM
In short: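 Wheat germ topo I plasmid unwinding run in duplicate at 7.8, 15.6, 31.25 and 125 µM test compound, with the intercalator m-AMSA as positive control.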

human topo II = human topo II (Homo sapiens, UniProt P11388); test: Competitive ATPase assay; assay type: biochemical; details: IC50 versus ATP concentration
Chain of human topo II (P11388 whole entry): as the sequence (P11388 whole entry) above
In short: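 NADH-coupled ATPase (pyruvate kinase/lactate dehydrogenase, phosphoenolpyruvate) with human topo II at 14 nM final and linear pBR322. Buffer was 20 mM Tris-HCl, 5 mM Mg acetate, 125 mM K acetate, 2 mM DTT, pH 7.9. Compound in DMSO went in before enzyme, then a 10–15 min OD340 pre-run. ATP was added at varying concentrations and OD340 followed for up to 30 min at 37 °C, in duplicate. Hydrolysis rates vs ATP gave IC50 at each ATP level.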

[5] = target: ATPase domain of topo IIα (Homo sapiens, UniProt P11388); test: 1H STD NMR experiments; assay type: binding; details: protein:ligand ratio 1:100
Chain of ATPase domain of topo IIα (P11388 1-453 limits assumed): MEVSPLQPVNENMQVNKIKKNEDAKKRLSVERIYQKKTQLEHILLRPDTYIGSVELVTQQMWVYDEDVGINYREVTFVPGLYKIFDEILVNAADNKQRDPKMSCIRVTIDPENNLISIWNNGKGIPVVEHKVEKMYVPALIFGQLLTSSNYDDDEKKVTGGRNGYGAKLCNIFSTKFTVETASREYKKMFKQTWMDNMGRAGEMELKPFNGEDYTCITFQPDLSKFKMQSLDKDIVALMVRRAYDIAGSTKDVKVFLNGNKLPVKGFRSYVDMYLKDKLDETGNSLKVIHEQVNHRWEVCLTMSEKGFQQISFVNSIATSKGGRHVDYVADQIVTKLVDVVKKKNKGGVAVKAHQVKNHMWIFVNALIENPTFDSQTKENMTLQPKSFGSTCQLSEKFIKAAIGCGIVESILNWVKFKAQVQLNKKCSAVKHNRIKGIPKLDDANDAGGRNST
In short: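 Runs were at 600 MHz, 25 °C, with a 100 ms T₁ρ filter. On-resonance saturation was at −0.727 ppm and off-resonance at 30 ppm. Saturation was 0.5 or 1 s depending on compound, with relaxation delay 4 or 1.5 s. Epitope maps come from STD amplification factors.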

[6] = Solubility as observed during preparation for assays; assay type: physicochemical
human topo IIα [7] = target: T1, human topo IIα; test: Human topoisomerase IIα-mediated relaxation assay; assay type: biochemical

Row | SMILES | cytotoxic activity in NCI-60 (in words) [1] | IC50 (human topo IIβ) [µM] | linear plasmid in the cleavage assay (in words) (human topo IIα [3]) | unwinding / intercalation (in words) (wheatgerm topo I) | interaction with the ATPase domain of topo IIα by STD NMR (in words) [5] | solubility (in words) [6] | IC50 (human topo IIα [7]) [µM] | other results
1 | O=c1nc(SCc2ccc(C(F)(F)F)cc2)nc(SCc2ccc3sccc3c2)[nH]1 [Compound 25, 6-((Benzo[b]thiophen-5-ylmethyl)thio)−4-((4-(trifluoromethyl)benzyl)thio)−1,3,5-triazin-2(1H)-one] | more diverse and potent cytotoxic effects |  |  |  |  |  |  | inhibition at 10 µM (U251): 80%; inhibition at 10 µM (SK-MEL-5): 89.5%
2 | CC(C)c1ccc(CSc2nc(SCc3ccc4sccc4c3)[nH]c(=O)n2)cc1 [Compound 26, 6-((Benzo[b]thiophen-5-ylmethyl)thio)−4-((4-isopropylbenzyl)thio)−1,3,5-triazin-2(1H)-one] | much lower compared to 24 and 25 |  |  |  |  |  |  | 
3 | O=c1nc(SCc2cc(F)cc(C(F)(F)F)c2)nc(SCc2ccc3nc(Cl)ccc3c2)[nH]1 [Compound 30, 6-(((2-Chloroquinolin-6-yl)methyl)thio)−4-((3-fluoro-5-(trifluoromethyl)benzyl)thio)−1,3,5-triazin-2(1H)-one] |  | 10.6 ± 28.8 | only a very weak increase in the linear plasmid at the highest concentration of 125 μM | inhibitors rather than intercalators | confirmed the interaction | more soluble compared to the previous series; also recorded: more soluble compared to the benzyl-substituted analogues |  | IC50 (human topo IIα [2]): 12 ± 4.8 µM; linear product in the competitive cleavage assay (in words) (human topo IIα [4]): decreased the amount of linear product of the etoposide-topo IIα complex; mode of inhibition with respect to ATP (in words) (human topo II): ATP-competitive inhibition
4 | O=c1nc(SCc2cc(F)cc(C(F)(F)F)c2)nc(SCc2ccc3nc(OCCN4CCOCC4)ccc3c2)[nH]1 [Compound 31, 4-((3-Fluoro-5-(trifluoromethyl)benzyl)thio)−6-(((2-(2-morpholinoethoxy)quinolin-6-yl)methyl)thio)−1,3,5-triazin-2(1H)-one] |  |  | no linear plasmid up to the measured concentration of 125 μM |  | confirmed the interaction | more soluble compared to the previous series |  | IC50 (human topo IIα [2]): 18.5 ± 5.9 µM
5 | O=c1nc(SCc2cc(F)cc(C(F)(F)F)c2)nc(SCc2csc3ccc(Cl)cc23)[nH]1 [Compound 32, 6-(((5-Chlorobenzo[b]thiophen-3-yl)methyl)thio)−4-((3-fluoro-5-(trifluoromethyl)benzyl)thio)−1,3,5-triazin-2(1H)-one] |  | 8.3 ± 2.5 | higher even at lower concentrations |  |  |  | 8.7 ± 7.3 | IC50, topo IIα-mediated decatenation assay (human topo IIα [2]): single-digit micromolar range
6 | O=c1nc(SCc2ccc(C(F)(F)F)cc2)nc(SCc2csc3ccc(Cl)cc23)[nH]1 [Compound 33, 6-(((5-Chlorobenzo[b]thiophen-3-yl)methyl)thio)−4-((4-(trifluoromethyl)benzyl)thio)−1,3,5-triazin-2(1H)-one] |  |  |  |  |  |  | 7.7 ± 8.5 | IC50, topo IIα-mediated decatenation assay (human topo IIα [2]): single-digit micromolar range
7 | O=c1nc(SCc2cc(F)cc(C(F)(F)F)c2)nc(SCc2cccc(C(F)(F)F)c2)[nH]1 [Compound 34, 4-((3-Fluoro-5-(trifluoromethyl)benzyl)thio)− 6-((3-(trifluoromethyl)benzyl)thio)− 1,3,5-triazin-2(1 H)-one] | did not exhibit cytotoxic activity |  |  |  |  | less soluble |  | 
8 | Cc1nc(CSc2nc(SCc3ccc(C(C)C)cc3)nc(=O)[nH]2)cs1 [Compound 37, 4-((4-Isopropylbenzyl)thio)−6-(((2-methylthiazol-4-yl)methyl)thio)−1,3,5-triazin-2(1H)-one] | did not exhibit cytotoxic activity | 16 ± 39 | only a very weak increase in the linear plasmid at the highest concentration of 125 μM | inhibitors rather than intercalators | confirmed its interaction with the ATPase domain |  | 108 ± 3.8 | 
9 | COc1cc([C@@H]2c3cc4c(cc3[C@@H](O[C@@H]3O[C@@H]5CO[C@@H](C)O[C@H]5[C@H](O)[C@H]3O)[C@H]3COC(=O)[C@H]23)OCO4)cc(OC)c1O [Etoposide, etoposide, reference compound] |  |  |  | showed no signs of unfolding |  |  |  | 
10 | COc1cc(NS(C)(=O)=O)ccc1Nc1c2ccccc2nc2ccccc12 [mAMSA, reference compound] |  |  |  | showed intercalator-mediated effects at all 4 concentrations |  |  |  | 
